Bioassay records from PubChem.
A selection: hits, their analogues and other compounds. The true share with any hit is near 1.7%.
Pemphigus Ab inh – inhibitors of pemphigus antibody binding to human desmoglein-3; binding (percent of control), % at 10 µM; DSG3-coupled beads, scFv-anti-DSG3-GFP binding, flow cytometry; stronger effect = lower value; AID 588358; hit rate 0.48% among 310,000; P32926;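 active = binding more than 3 SD below its plate's average and above zero; inconclusive = below that plate limit but binding exactly zero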
Target sequence (P32926 whole entry, looked up): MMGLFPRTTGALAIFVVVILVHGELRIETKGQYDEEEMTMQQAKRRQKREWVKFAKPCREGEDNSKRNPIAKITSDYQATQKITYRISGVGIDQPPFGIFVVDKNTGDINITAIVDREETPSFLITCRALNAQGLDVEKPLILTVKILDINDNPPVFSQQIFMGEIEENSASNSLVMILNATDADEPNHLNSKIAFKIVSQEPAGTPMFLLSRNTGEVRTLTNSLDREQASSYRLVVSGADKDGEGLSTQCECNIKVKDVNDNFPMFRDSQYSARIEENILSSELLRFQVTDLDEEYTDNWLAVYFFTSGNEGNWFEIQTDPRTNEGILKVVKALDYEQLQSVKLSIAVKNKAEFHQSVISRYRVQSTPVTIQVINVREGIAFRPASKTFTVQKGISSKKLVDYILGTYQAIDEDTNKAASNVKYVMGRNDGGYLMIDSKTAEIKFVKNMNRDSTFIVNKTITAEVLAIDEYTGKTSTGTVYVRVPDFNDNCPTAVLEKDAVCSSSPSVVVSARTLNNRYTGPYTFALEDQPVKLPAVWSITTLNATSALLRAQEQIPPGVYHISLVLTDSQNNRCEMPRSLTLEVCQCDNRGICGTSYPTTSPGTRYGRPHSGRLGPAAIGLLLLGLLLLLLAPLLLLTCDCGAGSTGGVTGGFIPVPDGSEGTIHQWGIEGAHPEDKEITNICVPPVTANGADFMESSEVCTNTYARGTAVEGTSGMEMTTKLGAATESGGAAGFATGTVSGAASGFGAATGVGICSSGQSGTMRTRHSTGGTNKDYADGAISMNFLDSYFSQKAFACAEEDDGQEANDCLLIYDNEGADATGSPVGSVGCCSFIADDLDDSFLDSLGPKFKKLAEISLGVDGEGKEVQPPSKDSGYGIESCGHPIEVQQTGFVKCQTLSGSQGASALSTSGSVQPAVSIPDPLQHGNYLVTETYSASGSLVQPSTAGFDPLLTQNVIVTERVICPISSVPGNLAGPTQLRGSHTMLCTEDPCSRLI
Myeloid diff 2 – compounds promoting myeloid differentiation. hit rate 1% among 360,000. ER-HoxA9 myeloid progenitors, lysozyme-GFP differentiation, flow cytometry. calls only at 10 µM. AID 624256;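 active = normalized GFP-positive differentiation at or above the plate's own cutoff, the solvent-only control mean plus 3 SD; inconclusive = no clear call, values can overlap the other calls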;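 note: cells exposed to compound for four days before flow analysis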
T cell modulator – T cell immune modulation candidate; hit rate 0.068% among 330,000; 2C CD8+ T cell-vesicle binding, flow cytometry; stronger effect = lower value; response (vesicle binding), % at 7 µM;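 active = response, share of CD8 T cells binding vesicles, and their 90th percentile fluorescence all below set limits, cut at about 80% in these data, passing the limit was not always enough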;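 note: values below 100% mean blocked vesicle binding to the CD8+ T cells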
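Read-out – percent CD8+ FL2 mean versus row control · System – murine 2C transgenic CD8+ T lymphocytes · Times – 1.5 h cell–vesicle binding at 37 °C, then 20 min icy labelling · Control set – naked vesicles low, QL9 vesicles with vehicle high · Detection – cytometric PE anti-B7-1 and Alexa647 anti-CD8 signals after 1% paraformaldehyde fixation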
Vif imaging – blocks HIV Vif function; HEK293T cells, Vif self-association by quenched fluorescence, imaging, 24 h; inhibition, % at 7.49 µM; hit rate 0.35% among 340,000; in the data active = inhibition above about 50%, passing the limit was not always enough; inconclusive = no clear call, values can overlap the other calls; inactive = below about 31%
* hit, by the source's call.

For CCOC(=O)c1cnc(SCc2nc(N)nc(Nc3ccc(F)cc3)n2)nc1N the results were Pemphigus Ab inh 96, Myeloid diff 2 inactive, T cell modulator 363 and Vif imaging -6.
For Cc1ccc(S(=O)(=O)N2CCN(Cc3cc(=O)n4ccccc4n3)CC2)c(C)c1 the results were Pemphigus Ab inh 96, Myeloid diff 2 inactive, T cell modulator 401 and Vif imaging -3.
For COc1ccc(NC(=O)c2ccc3ccccc3c2)cc1 the results were Pemphigus Ab inh 97*, Myeloid diff 2 inactive, T cell modulator 0 and Vif imaging -3.
`CCCCn1c(N)c(-c2nc3ccccc3s2)c2c([N+](=O)[O-])nn(C)c(=O)c21` gave Pemphigus Ab inh 85*, Myeloid diff 2 inactive, T cell modulator 270 and Vif imaging 0.
For Cc1ccc(C(=O)c2ccc([N+](=O)[O-])cc2)cc1 the results were Pemphigus Ab inh 84, Myeloid diff 2 inactive, T cell modulator 290 and Vif imaging -8.
Screening COc1ccc(N2CCN(CCCNC(=O)C(=O)c3c(C)n(C)c4ccccc34)CC2)cc1 returned Pemphigus Ab inh 102, Myeloid diff 2 inactive, T cell modulator 401 and Vif imaging 54*.
Screening O=C(Nc1ccn(CCCNCC2CCCO2)c(=O)n1)OCc1ccccc1 (configuration not stated) returned Pemphigus Ab inh 104, Myeloid diff 2 inactive and Vif imaging -5.
Screening COc1cc2c(OC(C)=O)c3c(c(-c4ccc5c(c4)OCO5)c2cc1OC)C(=O)OC3 returned Pemphigus Ab inh 103, Myeloid diff 2 inconclusive, T cell modulator 285 and Vif imaging 173*.
Screening O=C1/C(=C/C=C/c2ccco2)SC(=S)N1NS(=O)(=O)c1ccccc1 returned Pemphigus Ab inh 51*, Myeloid diff 2 inactive, T cell modulator 495 and Vif imaging 2.
`Nc1nc(N)c2nc(-c3ccccc3)c(N)nc2n1` gave Pemphigus Ab inh 93, Myeloid diff 2 active, T cell modulator 549 and Vif imaging -10.
CN1CCN(CCCNC(=O)c2ccc(/C=C3/Sc4ccccc4N(Cc4cccc(Cl)c4)C3=O)cc2)CC1 was read as Pemphigus Ab inh 110, Myeloid diff 2 active and Vif imaging 1.
For CC1=C(C(=O)N2CCCCCC2)CC(CC(=O)NCCCN(C)C)C(=O)N1Cc1ccccc1 (configuration not stated) the results were Myeloid diff 2 inactive.
For NC(=S)NN=C(c1ccc(F)cc1)C1CC1 the results were Pemphigus Ab inh 115, Myeloid diff 2 inactive and Vif imaging 70*.
`Cc1ccc(CON=C2CCN(c3ncc(C(F)(F)F)cc3Cl)CC2)cc1` gave Pemphigus Ab inh 97, Myeloid diff 2 active, T cell modulator 171 and Vif imaging 2.
Fc1ccc(-c2cc3nc(-c4ccccc4)cc(N4CCN(CCN5CCOCC5)CC4)n3n2)cc1 was read as Pemphigus Ab inh 108, Myeloid diff 2 active and Vif imaging 3.
CCOc1cc(CNS(=O)(=O)c2ccc3c(c2)CC(=O)N3C)cc(OCC)c1OCC was read as Pemphigus Ab inh 103, Myeloid diff 2 inactive, T cell modulator 178 and Vif imaging -4.
For COc1ccc(S(=O)(=O)N(C)C[C@@H]2OCc3cn(nn3)CCCC(=O)N([C@H](C)CO)C[C@H]2C)cc1 the results were Myeloid diff 2 inactive and Vif imaging 12.
`CC1(Oc2cccc(F)c2)CCN(Cc2ccc(-c3ccccc3)o2)C1` (configuration not stated) gave Myeloid diff 2 inactive and Vif imaging 21.
For CC(=O)c1ccc(NC(=O)C2CC(c3ccc(F)cc3)=NO2)cc1 (configuration not stated) the results were Pemphigus Ab inh 101, Myeloid diff 2 inactive and Vif imaging 7.
For Cc1ccc(C)c(NC(=O)CN(C)C(=O)c2cccc(S(=O)(=O)N3CCN(Cc4ccccc4)CC3)c2)c1 the results were Pemphigus Ab inh 99, Myeloid diff 2 inactive, T cell modulator 228 and Vif imaging -21.
C=C1C[C@@H]2C[C@@H]2CN(S(=O)(=O)c2ccc(C)cc2)[C@@H]1c1ccco1 was read as Myeloid diff 2 inactive.
`Cc1c(O)ccc(/C(Cc2ccc3ccccc3n2)=N\N)c1O` gave Pemphigus Ab inh 100, Myeloid diff 2 active, T cell modulator 103 and Vif imaging 5.
For COc1ccccc1/C=N/NC(=O)c1ccc(CN2C(=O)c3cccc4cccc2c34)cc1 the results were Pemphigus Ab inh 65*, Myeloid diff 2 inactive, T cell modulator 782 and Vif imaging -12.
For CCNC(=O)C1(C)CCN(C(=O)c2ccc(C#N)cc2)C1 (configuration not stated) the results were Myeloid diff 2 inactive and Vif imaging 0.
`C=CCN1C(=O)[C@@H]2Cc3c([nH]c4ccccc34)C(c3ccc(O)cc3)N2C1=S` (some centres not stated) gave Pemphigus Ab inh 113, Myeloid diff 2 active, T cell modulator 102 and Vif imaging -2.
For Clc1ccc(-c2cn(-c3ccccc3)c3[n+]2CCS3)cc1 the results were Pemphigus Ab inh 106, T cell modulator 431 and Vif imaging 2.
For COc1ccc(-c2csc(NC(=O)CSC(C)C(=O)Nc3cc(C)on3)n2)cc1OC (configuration not stated) the results were Myeloid diff 2 inactive, T cell modulator 427 and Vif imaging -3.
Cc1cc(C)c2c(CN3CCN(Cc4ccccc4)CC3)cc(=O)oc2c1 was read as Pemphigus Ab inh 105, Myeloid diff 2 inactive, T cell modulator 172 and Vif imaging 104*.
For COc1cc(N=c2ssnc2Cl)cc(OC)c1 the results were Pemphigus Ab inh 62*, Myeloid diff 2 inactive, T cell modulator 920 and Vif imaging 5.
Screening C=CCNC(=O)NC(=O)COC(=O)/C=C/c1cccc([N+](=O)[O-])c1 returned Pemphigus Ab inh 114, Myeloid diff 2 inactive, T cell modulator 483 and Vif imaging 12.
CS(=O)(=O)N1CCN(c2ccccc2NC(=O)c2ccc([N+](=O)[O-])o2)CC1 was read as Pemphigus Ab inh 28*, Myeloid diff 2 inactive, T cell modulator 214 and Vif imaging 9.
Screening CCCc1nc2ccc(NC(C)=O)cc2c(=O)n1Cc1ccc(Cl)cc1 returned Pemphigus Ab inh 95, Myeloid diff 2 inactive, T cell modulator 552 and Vif imaging -3.
`Brc1cc2c(cc1C1OCCCO1)OCO2` gave Myeloid diff 2 inactive and Vif imaging 4.
CCC(C)CNC(=O)c1[nH]c(C(F)(F)F)nc1-c1ccccc1 (configuration not stated) was read as Myeloid diff 2 inactive and Vif imaging 0.
